# Legend:
# [1] = target: Serine/threonine-protein kinase ATR (Homo sapiens, UniProt Q13535); experiment: Inhibition of ATR (unknown origin) using Avi-tagged protein substrate by alphascreen assay
# [2] = Solubility of the compound in PBS buffer at pH 7 by miniaturized shake flask equilibrium solubility assay
# [3] = target: Phosphatidylinositol 4,5-bisphosphate 3-kinase catalytic subunit alpha isoform (Homo sapiens, UniProt P42336); experiment: Inhibition of PI3Kalpha (unknown origin)
# [4] = Inhibition of CHK1 in HeLa S3 cells assessed as inhibition of phosphorylation at ser345 by AlphaScreen SureFire CHK1 (p-Ser345) assay
# Cytochrome P450 3A4 = Cytochrome P450 3A4 (Homo sapiens, UniProt P08684); experiment: Time dependent inhibition of CYP3A4 in human liver microsomes using midazolam as substrate assessed as ratio of Kinact to Ki preincubated for 0 to 30 mins followed by NADPH addition in phosphate buffer at 50 uM; assay type: ADME
# Method in brief: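 Compound was preincubated with human liver microsomes (0.5 mg/mL) in 100 mM phosphate buffer with 1 mM NADPH for 0, 5, 15 and 30 min, testing 50 μM plus serial dilutions. The mix was diluted 20-fold and incubated with 20 μM midazolam to measure residual CYP3A4 activity. Activity versus preincubation time gave the kinetic TDI parameters.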
# [5] = target: Serine-protein kinase ATM (Homo sapiens, UniProt Q13315); experiment: Inhibition of ATM (unknown origin) using p53-Q10-K17 peptide substrate by alphascreen assay
# [6] = target: DNA-dependent protein kinase catalytic subunit (Homo sapiens, UniProt P78527)
# [7] = target: Serine/threonine-protein kinase mTOR (Homo sapiens, UniProt P42345); experiment: Inhibition of mTOR (unknown origin) by alphascreen SureFire p70 S6K (p-Thr389) assay
# Method in brief: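 They were treated with compound for 1 h under the same conditions. The read-out was p70 S6K phospho-Thr389.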
# Liver microsome = experiment: Metabolic stability in human liver microsomes assessed as level of GSH adduct after 60 mins at 10 uM by GSH trapping assay; details: 1 h
# [8] = Oral bioavailability in rat at 2.5 mg/kg; assay type: ADME, organism-based; details: in vivo
# [9] = target: Voltage-gated inwardly rectifying potassium channel KCNH2 (Homo sapiens, UniProt Q12809); experiment: Inhibition of human ERG by automated whole cell electrophysiology
# [10] = Octanol-water distribution coefficient, log D of the compound with pH 7.4 PBS buffer
# [11] = Apparent permeability across apical to basolateral side in human Caco2 cells at pH 7.4; details: Caco-2, pH 7.4
# [12] = Apparent permeability across basolateral to apical side in human Caco2 cells at pH 7.4; details: Caco-2, pH 7.4
# [13] = Clearance in rat at 2.5 mg/kg; assay type: ADME, organism-based; set-up: dose 2.5 mg/kg; details: in vivo
# [14] = Volume of distribution at steady state in rat at 2.5 mg/kg; assay type: ADME, organism-based; set-up: dose 2.5 mg/kg; details: in vivo, read-out: Vdss
# [15] = Half life in rat at 2.5 mg/kg; assay type: ADME, organism-based; set-up: dose 2.5 mg/kg; details: in vivo
# Phosphatidylinositol 4,5-bisphosphate 3-kinase catalytic subunit alpha isoform, sequence (P42336 whole entry, canonical isoform): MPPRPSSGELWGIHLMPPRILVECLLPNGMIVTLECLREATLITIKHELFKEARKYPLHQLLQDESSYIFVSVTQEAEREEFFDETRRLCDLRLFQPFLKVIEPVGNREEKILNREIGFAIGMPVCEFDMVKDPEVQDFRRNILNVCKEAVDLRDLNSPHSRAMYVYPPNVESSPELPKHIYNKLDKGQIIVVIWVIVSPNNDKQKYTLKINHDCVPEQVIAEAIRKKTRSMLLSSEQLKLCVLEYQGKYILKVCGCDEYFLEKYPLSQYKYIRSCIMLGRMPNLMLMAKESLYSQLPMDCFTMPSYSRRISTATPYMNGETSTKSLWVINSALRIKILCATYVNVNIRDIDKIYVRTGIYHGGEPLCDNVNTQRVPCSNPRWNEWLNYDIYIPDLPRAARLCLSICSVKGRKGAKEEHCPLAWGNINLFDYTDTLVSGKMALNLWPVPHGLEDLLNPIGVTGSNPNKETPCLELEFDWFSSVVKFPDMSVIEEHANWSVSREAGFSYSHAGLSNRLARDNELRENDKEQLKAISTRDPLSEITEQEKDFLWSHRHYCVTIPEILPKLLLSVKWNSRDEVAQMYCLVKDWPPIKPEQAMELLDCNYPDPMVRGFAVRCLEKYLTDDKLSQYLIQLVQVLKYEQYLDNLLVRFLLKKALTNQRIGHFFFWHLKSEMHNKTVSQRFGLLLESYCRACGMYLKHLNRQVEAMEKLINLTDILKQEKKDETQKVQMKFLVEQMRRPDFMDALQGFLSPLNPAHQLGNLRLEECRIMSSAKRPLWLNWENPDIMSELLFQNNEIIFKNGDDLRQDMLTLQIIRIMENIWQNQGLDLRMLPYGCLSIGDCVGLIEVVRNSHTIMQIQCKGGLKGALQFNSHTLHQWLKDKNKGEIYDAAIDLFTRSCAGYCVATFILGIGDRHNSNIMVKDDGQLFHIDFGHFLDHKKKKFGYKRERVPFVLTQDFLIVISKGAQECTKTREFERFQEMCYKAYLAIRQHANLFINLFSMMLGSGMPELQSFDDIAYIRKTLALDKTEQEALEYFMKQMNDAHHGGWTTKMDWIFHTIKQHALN
# Serine-protein kinase ATM, sequence (Q13315 whole entry): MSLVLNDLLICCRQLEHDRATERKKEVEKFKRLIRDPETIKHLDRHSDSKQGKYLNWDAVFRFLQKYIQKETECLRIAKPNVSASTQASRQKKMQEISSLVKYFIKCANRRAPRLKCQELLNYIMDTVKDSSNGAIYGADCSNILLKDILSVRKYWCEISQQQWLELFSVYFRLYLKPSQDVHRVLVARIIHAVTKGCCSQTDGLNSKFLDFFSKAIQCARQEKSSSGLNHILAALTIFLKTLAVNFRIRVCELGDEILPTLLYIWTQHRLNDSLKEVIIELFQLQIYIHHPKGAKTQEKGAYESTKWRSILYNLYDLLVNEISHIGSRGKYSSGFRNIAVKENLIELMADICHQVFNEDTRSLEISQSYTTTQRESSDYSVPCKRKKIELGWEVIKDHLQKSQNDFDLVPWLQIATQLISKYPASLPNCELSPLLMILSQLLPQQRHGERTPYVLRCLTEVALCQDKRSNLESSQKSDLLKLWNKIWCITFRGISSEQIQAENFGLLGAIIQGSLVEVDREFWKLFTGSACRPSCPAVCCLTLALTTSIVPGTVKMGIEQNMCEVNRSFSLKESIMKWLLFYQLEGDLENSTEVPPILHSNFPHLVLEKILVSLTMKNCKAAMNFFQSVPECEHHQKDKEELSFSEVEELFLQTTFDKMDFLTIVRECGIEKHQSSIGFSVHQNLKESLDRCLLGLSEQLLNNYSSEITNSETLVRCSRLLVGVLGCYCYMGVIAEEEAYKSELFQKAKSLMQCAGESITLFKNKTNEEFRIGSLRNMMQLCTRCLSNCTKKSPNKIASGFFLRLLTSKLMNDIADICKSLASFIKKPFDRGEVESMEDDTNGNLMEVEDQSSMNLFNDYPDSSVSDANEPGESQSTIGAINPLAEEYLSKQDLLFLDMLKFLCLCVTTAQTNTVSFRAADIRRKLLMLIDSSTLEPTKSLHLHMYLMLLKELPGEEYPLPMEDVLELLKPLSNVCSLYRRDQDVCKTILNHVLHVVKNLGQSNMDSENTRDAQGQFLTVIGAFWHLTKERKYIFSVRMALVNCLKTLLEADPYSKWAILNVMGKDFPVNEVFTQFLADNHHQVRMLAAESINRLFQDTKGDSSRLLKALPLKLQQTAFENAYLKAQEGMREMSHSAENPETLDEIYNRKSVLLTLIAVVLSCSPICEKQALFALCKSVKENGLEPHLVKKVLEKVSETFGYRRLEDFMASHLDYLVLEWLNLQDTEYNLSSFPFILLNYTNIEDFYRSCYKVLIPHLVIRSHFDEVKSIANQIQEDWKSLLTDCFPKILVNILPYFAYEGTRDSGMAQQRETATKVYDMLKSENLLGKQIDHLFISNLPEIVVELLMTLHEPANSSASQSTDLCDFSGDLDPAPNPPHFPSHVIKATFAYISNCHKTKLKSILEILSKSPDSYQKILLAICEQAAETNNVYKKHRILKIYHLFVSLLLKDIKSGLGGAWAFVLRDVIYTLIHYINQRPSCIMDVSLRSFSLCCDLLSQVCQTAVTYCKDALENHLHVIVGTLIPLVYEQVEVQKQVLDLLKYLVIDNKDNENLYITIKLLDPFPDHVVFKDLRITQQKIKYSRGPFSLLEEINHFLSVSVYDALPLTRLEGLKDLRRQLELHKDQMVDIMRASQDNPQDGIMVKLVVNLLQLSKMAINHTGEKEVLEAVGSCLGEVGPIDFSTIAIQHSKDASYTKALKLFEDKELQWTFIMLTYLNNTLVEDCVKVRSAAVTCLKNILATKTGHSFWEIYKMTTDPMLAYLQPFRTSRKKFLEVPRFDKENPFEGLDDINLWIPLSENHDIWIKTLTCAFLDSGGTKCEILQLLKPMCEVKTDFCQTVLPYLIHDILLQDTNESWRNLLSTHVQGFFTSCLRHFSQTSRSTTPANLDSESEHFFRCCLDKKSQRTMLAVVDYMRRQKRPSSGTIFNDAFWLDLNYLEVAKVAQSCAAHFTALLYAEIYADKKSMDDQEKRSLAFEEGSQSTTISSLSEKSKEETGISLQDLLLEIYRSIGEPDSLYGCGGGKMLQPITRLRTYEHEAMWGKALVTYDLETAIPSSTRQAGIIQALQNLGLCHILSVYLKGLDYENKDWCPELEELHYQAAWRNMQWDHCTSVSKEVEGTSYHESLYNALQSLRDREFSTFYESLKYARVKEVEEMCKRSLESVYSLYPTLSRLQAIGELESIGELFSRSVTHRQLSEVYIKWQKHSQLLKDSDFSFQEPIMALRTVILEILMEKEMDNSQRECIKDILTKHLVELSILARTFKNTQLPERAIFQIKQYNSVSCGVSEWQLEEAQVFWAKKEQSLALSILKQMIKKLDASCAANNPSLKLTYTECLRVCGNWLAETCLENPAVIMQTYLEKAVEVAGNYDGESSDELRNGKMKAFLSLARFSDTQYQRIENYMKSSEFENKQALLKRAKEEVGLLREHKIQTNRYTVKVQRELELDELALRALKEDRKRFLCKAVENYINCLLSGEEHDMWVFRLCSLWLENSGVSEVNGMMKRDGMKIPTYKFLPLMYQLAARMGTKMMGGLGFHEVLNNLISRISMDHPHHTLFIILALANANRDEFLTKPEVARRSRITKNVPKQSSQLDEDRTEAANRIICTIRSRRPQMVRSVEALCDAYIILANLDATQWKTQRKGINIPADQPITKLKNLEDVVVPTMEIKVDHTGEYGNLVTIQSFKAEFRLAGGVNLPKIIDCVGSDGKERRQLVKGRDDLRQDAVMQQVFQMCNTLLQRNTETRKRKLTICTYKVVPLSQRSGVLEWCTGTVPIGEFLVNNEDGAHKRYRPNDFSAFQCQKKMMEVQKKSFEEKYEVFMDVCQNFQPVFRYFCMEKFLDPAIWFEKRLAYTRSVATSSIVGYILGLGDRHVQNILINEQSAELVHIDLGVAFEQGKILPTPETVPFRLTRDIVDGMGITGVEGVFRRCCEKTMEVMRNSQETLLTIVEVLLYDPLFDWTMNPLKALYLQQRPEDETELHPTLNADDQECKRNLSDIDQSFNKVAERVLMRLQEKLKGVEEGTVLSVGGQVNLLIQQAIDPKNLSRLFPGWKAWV
# Cytochrome P450 3A4, sequence (P08684 whole entry): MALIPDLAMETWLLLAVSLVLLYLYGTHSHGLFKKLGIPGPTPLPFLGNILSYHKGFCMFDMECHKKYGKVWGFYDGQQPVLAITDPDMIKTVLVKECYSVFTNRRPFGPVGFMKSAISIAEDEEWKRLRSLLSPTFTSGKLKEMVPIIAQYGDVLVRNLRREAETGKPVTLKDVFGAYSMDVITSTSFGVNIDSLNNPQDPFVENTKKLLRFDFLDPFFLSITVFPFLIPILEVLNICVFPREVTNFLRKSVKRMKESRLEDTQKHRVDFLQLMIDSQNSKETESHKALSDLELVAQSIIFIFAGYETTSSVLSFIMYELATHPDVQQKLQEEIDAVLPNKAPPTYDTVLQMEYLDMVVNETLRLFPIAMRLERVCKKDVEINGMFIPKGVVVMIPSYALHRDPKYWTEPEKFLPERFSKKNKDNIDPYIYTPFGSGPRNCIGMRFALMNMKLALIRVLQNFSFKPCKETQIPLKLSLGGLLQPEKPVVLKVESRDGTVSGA
compound,measurement,setting,value
C[C@@H]1Cn2ncc(-c3ccc(S(=O)(=O)N(C)C)cc3)c2CN1c1ccnc2[nH]ccc12,IC50,[1],0.5 nM
same,solubility thermodynamic,[2],188 µM
same,IC50,[3],> 10000 nM
same,IC50,[4],123 nM
C[C@@H]1Cc2ncn(C3CCN(S(C)(=O)=O)CC3)c2CN1c1ccnc2[nH]ccc12,Ratio,Cytochrome P450 3A4,0.001 µL/min/pmol
same,IC50,[1],41 nM
CN(C)S(=O)(=O)c1ccc(-c2cnn3c2CN(c2ccnc4[nH]ccc24)CC3)cc1,IC50,[1],1 nM
same,solubility thermodynamic,[2],3 µM
same,IC50,[3],1100 nM
C[C@@H]1Cn2ncc(-c3ccc(S(C)(=O)=O)cc3)c2CN1c1ccnc2[nH]ccc12,IC50,[1],0.3 nM
same,IC50,[5],130 nM
same,IC50,[6],140 nM
same,IC50,[7],1100 nM
C[C@@H]1Cn2ncc(C3CCN(S(C)(=O)=O)CC3)c2CN1c1ccnc(N)c1,inhibition (INH),Cytochrome P450 3A4,Active
same,IC50,[1],440 nM
C[C@@H]1Cn2ncc(C3CCN(S(C)(=O)=O)CC3)c2C(=O)N1c1ccnc2[nH]ccc12,TDI,Cytochrome P450 3A4,Not Active
same,IC50,[1],64 nM
C[C@@H]1Cn2ncc(C3CCN(S(C)(=O)=O)CC3)c2CN1c1ccnc2[nH]ncc12,inhibition (INH),Cytochrome P450 3A4,Not Active
same,IC50,[1],29 nM
[2H][C@@]1(C)Cn2ncc(C3CCN(S(C)(=O)=O)CC3)c2CN1c1cc(Cl)nc2[nH]ccc12,Stability,Liver microsome,Stable
CN(C)S(=O)(=O)c1ccc(-c2cnc3ccc(-c4ccnc5[nH]ccc45)nn23)cc1,IC50,[1],0.5 nM
same,IC50,[3],40 nM
same,IC50,[4],44 nM
C[C@@H]1Cn2ncc(C3CCN(S(C)(=O)=O)CC3)c2CN1c1cc(Cl)nc2[nH]ccc12,bioavailability,[8],64%
same,IC50,[1],0.4 nM
same,IC50,[5],4300 nM
same,IC50,[6],1600 nM
same,IC50,[7],4400 nM
same,IC50,[9],12500 nM
same,solubility thermodynamic,[2],37 µM
same,logD,[10],3.4
same,Papp A→B,[11],18 ×10⁻⁶ cm/s
same,Papp B→A,[12],30 ×10⁻⁶ cm/s
same,clearance,[13],57 mL/min/kg
same,Vd,[14],3.3 L/kg
same,half-life,[15],51.6 min
C[C@@H]1Cn2ncc(C3CCN(S(C)(=O)=O)CC3)c2CN1c1ccnc2[nH]cnc12,inhibition (INH),Cytochrome P450 3A4,Active
same,IC50,[1],2 nM
CC1(C)Cn2ncc(C3CCN(S(C)(=O)=O)CC3)c2CN1c1cc(Cl)nc2[nH]ccc12,Ratio,Cytochrome P450 3A4,0.023 µL/min/pmol
same,IC50,[1],6200 nM
COc1ccc(-c2ccc3ncc(-c4ccc(C(N)=O)cc4)n3n2)cc1OC,IC50,[1],26 nM
same,IC50,[3],9 nM
[2H]C1([2H])c2c(C3CCN(S(C)(=O)=O)CC3)cnn2C[C@@]([2H])(C)N1c1cc(Cl)nc2[nH]ccc12,Stability,Liver microsome,Unstable
C[C@@H]1Cn2ncc(C3CCN(S(C)(=O)=O)CC3)c2CN1c1ccnc2[nH]ccc12,IC50,[1],1 nM
same,IC50,[5],14000 nM
same,IC50,[6],6500 nM
same,IC50,[7],> 2300 nM
same,solubility thermodynamic,[2],965 µM
same,logD,[10],2.4
same,Papp A→B,[11],10 ×10⁻⁶ cm/s
same,Papp B→A,[12],44 ×10⁻⁶ cm/s
[2H]C1([2H])c2c(C3CCN(S(C)(=O)=O)CC3)cnn2C[C@@H](C)N1c1cc(Cl)nc2[nH]ccc12,Stability,Liver microsome,Unstable
C[C@@H]1[C@@H](C)n2ncc(C3CCN(S(C)(=O)=O)CC3)c2CN1c1ccnc2[nH]ccc12,Ratio,Cytochrome P450 3A4,0.004 µL/min/pmol
same,IC50,[1],2100 nM
